Columns and labels:
Galanin receptor type 1 = target: T1, Galanin receptor type 1 (Homo sapiens, UniProt P47211); test: Displacement of europium labeled galanin from human recombinant GalR1 receptor by time-resolved fluorescence binding assay
T1 sequence (P47211 whole entry): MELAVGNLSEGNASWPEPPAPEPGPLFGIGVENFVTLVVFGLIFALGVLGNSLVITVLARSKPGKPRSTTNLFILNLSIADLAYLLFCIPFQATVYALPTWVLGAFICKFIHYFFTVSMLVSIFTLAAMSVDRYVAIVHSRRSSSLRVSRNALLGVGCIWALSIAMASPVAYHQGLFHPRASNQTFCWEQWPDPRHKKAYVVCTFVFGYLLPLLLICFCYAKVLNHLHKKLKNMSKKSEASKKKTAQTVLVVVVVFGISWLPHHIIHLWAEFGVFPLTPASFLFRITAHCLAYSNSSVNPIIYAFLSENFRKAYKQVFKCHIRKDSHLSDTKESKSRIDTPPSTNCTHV
Method in brief: (§1)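 Competition binding on membranes from recombinant human GalR1 or GalR2 versus 2 nM europium-labeled galanin; 90 min incubation at room temperature, four washes (50 mM Tris-HCl pH 7.5, 5 mM MgCl2), enhancement solution 30 min at room temperature, time-resolved fluorescence read.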

Galanin receptor type 2 = target: T2, Galanin receptor type 2 (Homo sapiens, UniProt O43603); test: Displacement of europium labeled galanin from human recombinant GalR2 receptor by time-resolved fluorescence binding assay
T2 sequence (O43603 whole entry): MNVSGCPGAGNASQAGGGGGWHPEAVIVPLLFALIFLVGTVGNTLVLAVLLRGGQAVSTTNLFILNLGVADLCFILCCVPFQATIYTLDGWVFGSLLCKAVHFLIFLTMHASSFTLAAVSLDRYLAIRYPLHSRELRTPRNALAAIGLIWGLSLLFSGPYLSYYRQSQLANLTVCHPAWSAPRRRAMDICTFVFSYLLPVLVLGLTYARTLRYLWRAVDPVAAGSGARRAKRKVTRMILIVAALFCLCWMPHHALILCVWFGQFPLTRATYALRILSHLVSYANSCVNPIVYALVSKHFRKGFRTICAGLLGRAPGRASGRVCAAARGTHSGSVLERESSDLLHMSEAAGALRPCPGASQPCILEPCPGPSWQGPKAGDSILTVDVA
Method in brief: as §1, with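 “read. Ki from nonlinear sigmoidal variable-slope fit, one-site reversible model, tracer Kd held at 4.3 nM.” for “read.”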

[1] = Lipophilicity, log D by HPLC method; type: physicochemical
Method in brief: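 HPLC retention times were measured on a linear gradient of 20% to 100% buffer B (0.1% TFA in 90% aqueous acetonitrile; A was 0.1% TFA in water) over 40 min. Five analogs were calibrated by shake flask: 400 µg peptide in 1 mL PBS shaken with an equal volume of water-saturated octanol for 24 h, aqueous phase quantified by HPLC. LogD was calculated from the linear correlation with retention time.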

logD [1]	Structure (SMILES)	Ki (Galanin receptor type 1) [nM]	Ki (Galanin receptor type 2) [nM]
–	CCCCCCCCCCCCCCCCCC(=O)NCCCC[C@H](NC(=O)[C@H](CCCCN)NC(=O)[C@H](CCCCN)NC(=O)[C@@H]1CCCN1C(=O)CNC(=O)[C@H](CC(C)C)NC(=O)[C@H](CC(C)C)NC(=O)[C@H](Cc1ccc(O)cc1)NC(=O)CNC(=O)[C@H](C)NC(=O)[C@H](CO)NC(=O)[C@H](CC(N)=O)NC(=O)[C@H](CC(C)C)NC(=O)[C@@H](NC(=O)[C@H](Cc1c[nH]c2ccccc12)NC(=O)CNC)[C@@H](C)O)C(=O)N[C@@H](CCCCN)C(N)=O	4	15
1.35	CCCCCCCCCCCCCCCCCC(=O)NCCCC[C@H](NC(=O)[C@H](CCCCN)NC(=O)[C@H](CCCCN)NC(=O)[C@@H]1CCCN1C(=O)CNC(=O)[C@H](CC(C)C)NC(=O)[C@H](CC(C)C)NC(=O)[C@H](Cc1ccc(O)cc1)NC(=O)CNC(=O)[C@H](C)NC(=O)[C@H](CO)NC(=O)[C@H](CC(N)=O)NC(=O)[C@H](CC(C)C)NC(=O)[C@@H](NC(=O)[C@H](Cc1c[nH]c2ccccc12)OC(=O)CNC)[C@@H](C)O)C(=O)N[C@@H](CCCCN)C(N)=O	–	–
–	CCCCCCCCCC(=O)NCCCC[C@H](NC(=O)[C@H](CCCCN)NC(=O)[C@H](CCCCN)NC(=O)[C@@H]1CCCN1C(=O)CNC(=O)[C@H](CC(C)C)NC(=O)[C@H](CC(C)C)NC(=O)[C@H](Cc1ccc(O)cc1)NC(=O)CNC(=O)[C@H](C)NC(=O)[C@H](CO)NC(=O)[C@H](CC(N)=O)NC(=O)[C@H](CC(C)C)NC(=O)[C@@H](NC(=O)[C@H](Cc1c[nH]c2ccccc12)NC(=O)CNC)[C@@H](C)O)C(=O)N[C@@H](CCCCN)C(N)=O	1.3	14.4
–	CCCCCCCC(=O)NCCCC[C@H](NC(=O)[C@H](CCCCN)NC(=O)[C@H](CCCCN)NC(=O)[C@@H]1CCCN1C(=O)CNC(=O)[C@H](CC(C)C)NC(=O)[C@H](CC(C)C)NC(=O)[C@H](Cc1ccc(O)cc1)NC(=O)CNC(=O)[C@H](C)NC(=O)[C@H](CO)NC(=O)[C@H](CC(N)=O)NC(=O)[C@H](CC(C)C)NC(=O)[C@@H](NC(=O)[C@H](Cc1c[nH]c2ccccc12)NC(=O)CNC)[C@@H](C)O)C(=O)N[C@@H](CCCCN)C(N)=O	0.7	14.9
0.78	CCCCCCCC(=O)NCCCC[C@H](NC(=O)[C@H](CCCCN)NC(=O)[C@H](CCCCN)NC(=O)[C@@H]1CCCN1C(=O)CNC(=O)[C@H](CC(C)C)NC(=O)[C@H](CC(C)C)NC(=O)[C@H](Cc1ccc(O)cc1)NC(=O)CNC(=O)[C@H](C)NC(=O)[C@H](CO)NC(=O)[C@H](CC(N)=O)NC(=O)[C@H](CC(C)C)NC(=O)[C@@H](NC(=O)[C@H](Cc1c[nH]c2ccccc12)OC(=O)CNC)[C@@H](C)O)C(=O)N[C@@H](CCCCN)C(N)=O	–	–
–	CNCC(=O)N[C@@H](Cc1c[nH]c2ccccc12)C(=O)N[C@H](C(=O)N[C@@H](CC(C)C)C(=O)N[C@@H](CC(N)=O)C(=O)N[C@@H](CO)C(=O)N[C@@H](C)C(=O)NCC(=O)N[C@@H](Cc1ccc(O)cc1)C(=O)N[C@@H](CC(C)C)C(=O)N[C@@H](CC(C)C)C(=O)NCC(=O)N1CCC[C@H]1C(=O)N[C@@H](CCCCN)C(=O)N[C@@H](CCCCN)C(=O)N[C@@H](CCCCNC(=O)COCCOCCOCCOCCOC)C(=O)N[C@@H](CCCCN)C(N)=O)[C@@H](C)O	0.5	20.5
–	CCCCCCCCCCCC(=O)NCCCC[C@H](NC(=O)[C@H](CCCCN)NC(=O)[C@H](CCCCN)NC(=O)[C@@H]1CCCN1C(=O)CNC(=O)[C@H](CC(C)C)NC(=O)[C@H](CC(C)C)NC(=O)[C@H](Cc1ccc(O)cc1)NC(=O)CNC(=O)[C@H](C)NC(=O)[C@H](CO)NC(=O)[C@H](CC(N)=O)NC(=O)[C@H](CC(C)C)NC(=O)[C@@H](NC(=O)[C@H](Cc1c[nH]c2ccccc12)NC(=O)CNC)[C@@H](C)O)C(=O)N[C@@H](CCCCN)C(N)=O	1.4	16.1
–	CCCCCCCCCCCCCC(=O)NCCCC[C@H](NC(=O)[C@H](CCCCN)NC(=O)[C@H](CCCCN)NC(=O)[C@@H]1CCCN1C(=O)CNC(=O)[C@H](CC(C)C)NC(=O)[C@H](CC(C)C)NC(=O)[C@H](Cc1ccc(O)cc1)NC(=O)CNC(=O)[C@H](C)NC(=O)[C@H](CO)NC(=O)[C@H](CC(N)=O)NC(=O)[C@H](CC(C)C)NC(=O)[C@@H](NC(=O)[C@H](Cc1c[nH]c2ccccc12)NC(=O)CNC)[C@@H](C)O)C(=O)N[C@@H](CCCCN)C(N)=O	2.6	18.2

Reference: ChEMBL document CHEMBL1140938, “Structural requirements for a lipoamino acid in modulating the anticonvulsant activities of systemically active galanin analogues” (J Med Chem, 2009)
